Assay results taken from ChEMBL document CHEMBL1151448, “Comparative antianaerobic activities of doripenem determined by MIC and time-kill analysis” (2008).
Converted amounts (≈) assume the structure as drawn.

Key:
Format in all cases: functional
Bacteroides fragilis [1] = test: Antimicrobial activity against beta lactamase-positive Bacteroides fragilis isolated from intra-abdominal infection and pelvic inflammatory disease patients after 48 hrs by agar dilution method
How it was run: (§1)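 CLSI agar dilution on brucella blood agar supplemented with laked sheep blood, hemin and vitamin K. Inocula of about 1 × 10^5 CFU/spot were applied by Steers replicator, and plates were incubated 48 h at 35°C in an anaerobic glove box. MIC was the concentration giving marked growth reduction versus the anaerobic control plate. QC strains were included each run, and β-lactamase was detected by Cefinase disk.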

[2] = test system: Bacteroides thetaiotaomicron; test: Antimicrobial activity against beta lactamase-positive Bacteroides thetaiotaomicron isolated from intra-abdominal infection and pelvic inflammatory disease patients after 48 hrs by agar dilution method; how it was run: as §1
Bacteroides fragilis [3] = test: Antimicrobial activity against beta lactamase-positive Bacteroides fragilis isolated from intra-abdominal infection and pelvic inflammatory disease patients after 48 hrs by time kill analysis
How it was run: (§2)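 The MIC was read by inspecting macrodilution time-kill tubes. Vials held prereduced brucella broth with 5% laked horse blood cells, hemin 5 μg/ml and vitamin K1 1 μg/ml. Final inoculum was 10^6–10^7 CFU/ml, prepared inside the anaerobe chamber. Vials were incubated 48 h at 35°C in a shaking water bath.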

Prevotella intermedia [4] = test: Antimicrobial activity against beta lactamase-positive Prevotella intermedia isolated from intra-abdominal infection and pelvic inflammatory disease patients after 48 hrs by time kill analysis; how it was run: as §2
Finegoldia magna [5] = test: Antimicrobial activity against beta lactamase-positive Finegoldia magna isolated from intra-abdominal infection and pelvic inflammatory disease patients after 48 hrs by time kill analysis; how it was run: as §2
Fusobacterium nucleatum [6] = test: Antimicrobial activity against beta lactamase-positive Fusobacterium nucleatum isolated from intra-abdominal infection and pelvic inflammatory disease patients after 48 hrs by time kill analysis; how it was run: as §2
Clostridium perfringens [7] = test: Antimicrobial activity against Clostridium perfringens isolated from intra-abdominal infection and pelvic inflammatory disease patients after 48 hrs by time kill analysis
How it was run: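 Macrodilution in prereduced brucella broth with 5% laked horse blood cells, 5 μg/ml hemin and 1 μg/ml vitamin K1. Final inoculum 10^6 to 10^7 CFU/ml, prepared inside the anaerobe chamber. Vials incubated 48 h at 35°C in a shaking water bath. MIC read by inspecting the time-kill tubes, alongside an antibiotic-free growth control.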

Bacteroides ovatus = test: Antimicrobial activity against beta lactamase-positive Bacteroides ovatus isolated from intra-abdominal infection and pelvic inflammatory disease patients after 48 hrs by agar dilution method; how it was run: as §1
Phocaeicola vulgatus = test: Antimicrobial activity against beta lactamase-positive Bacteroides vulgatus isolated from intra-abdominal infection and pelvic inflammatory disease patients after 48 hrs by agar dilution method; how it was run: as §1
[8] = test system: Parabacteroides distasonis; test: Antimicrobial activity against beta lactamase-positive Bacteroides distasonis isolated from intra-abdominal infection and pelvic inflammatory disease patients after 48 hrs by agar dilution method; how it was run: as §1
Prevotella bivia = test: Antimicrobial activity against beta lactamase-positive Prevotella bivia isolated from intra-abdominal infection and pelvic inflammatory disease patients after 48 hrs by agar dilution method; how it was run: as §1
Prevotella disiens = test: Antimicrobial activity against beta lactamase-positive Prevotella disiens isolated from intra-abdominal infection and pelvic inflammatory disease patients after 48 hrs by agar dilution method; how it was run: as §1
Prevotella intermedia [9] = test: Antimicrobial activity against beta lactamase-positive Prevotella intermedia isolated from intra-abdominal infection and pelvic inflammatory disease patients after 48 hrs by agar dilution method; how it was run: as §1
Prevotella nigrescens = test: Antimicrobial activity against beta lactamase-positive Prevotella nigrescens isolated from intra-abdominal infection and pelvic inflammatory disease patients after 48 hrs by agar dilution method; how it was run: as §1
[10] = test system: Prevotella melaninogenica; test: Antimicrobial activity against beta lactamase-positive Prevotella melaninogenica isolated from intra-abdominal infection and pelvic inflammatory disease patients after 48 hrs by agar dilution method; how it was run: as §1
Prevotella denticola = test: Antimicrobial activity against beta lactamase-positive Prevotella denticola isolated from intra-abdominal infection and pelvic inflammatory disease patients after 48 hrs by agar dilution method; how it was run: as §1
Prevotella corporis = test: Antimicrobial activity against beta lactamase-positive Prevotella corporis isolated from intra-abdominal infection and pelvic inflammatory disease patients after 48 hrs by agar dilution method; how it was run: as §1
Prevotella buccae = test: Antimicrobial activity against beta lactamase-positive Prevotella buccae isolated from intra-abdominal infection and pelvic inflammatory disease patients after 48 hrs by agar dilution method; conditions: Segatella buccae; how it was run: as §1
[11] = test system: Porphyromonas asaccharolytica; test: Antimicrobial activity against Porphyromonas asaccharolyticus isolated from intra-abdominal infection and pelvic inflammatory disease patients after 48 hrs by agar dilution method; how it was run: as §1
Porphyromonas gingivalis = test: Antimicrobial activity against Porphyromonas gingivalis isolated from intra-abdominal infection and pelvic inflammatory disease patients after 48 hrs by agar dilution method; how it was run: as §1
Porphyromonas levii = test: Antimicrobial activity against Porphyromonas levii isolated from intra-abdominal infection and pelvic inflammatory disease patients after 48 hrs by agar dilution method; how it was run: as §1
Fusobacterium nucleatum [12] = test: Antimicrobial activity against beta lactamase-positive Fusobacterium nucleatum isolated from intra-abdominal infection and pelvic inflammatory disease patients after 48 hrs by agar dilution method; how it was run: as §1
[13] = test system: Fusobacterium necrophorum; test: Antimicrobial activity against Fusobacterium necrophorum isolated from intra-abdominal infection and pelvic inflammatory disease patients after 48 hrs by agar dilution method; how it was run: as §1
Fusobacterium varium = test: Antimicrobial activity against Fusobacterium varium isolated from intra-abdominal infection and pelvic inflammatory disease patients after 48 hrs by agar dilution method; how it was run: as §1
Fusobacterium mortiferum = test: Antimicrobial activity against beta lactamase-positive Fusobacterium mortiferum isolated from intra-abdominal infection and pelvic inflammatory disease patients after 48 hrs by agar dilution method; how it was run: as §1
Finegoldia magna [14] = test: Antimicrobial activity against Finegoldia magna isolated from intra-abdominal infection and pelvic inflammatory disease patients after 48 hrs by agar dilution method; how it was run: as §1
Parvimonas micra = test: Antimicrobial activity against Micromonas micros isolated from intra-abdominal infection and pelvic inflammatory disease patients after 48 hrs by agar dilution method; how it was run: as §1
[15] = test system: Peptostreptococcus anaerobius; test: Antimicrobial activity against Peptostreptococcus anaerobius isolated from intra-abdominal infection and pelvic inflammatory disease patients after 48 hrs by agar dilution method; how it was run: as §1
Anaerococcus prevotii = test: Antimicrobial activity against Anaerococcus prevotii isolated from intra-abdominal infection and pelvic inflammatory disease patients after 48 hrs by agar dilution method; how it was run: as §1
Anaerococcus tetradius = test: Antimicrobial activity against Anaerococcus tetradius isolated from intra-abdominal infection and pelvic inflammatory disease patients after 48 hrs by agar dilution method; how it was run: as §1
[16] = test system: Peptoniphilus asaccharolyticus; test: Antimicrobial activity against Peptoniphilus asaccharolyticus isolated from intra-abdominal infection and pelvic inflammatory disease patients after 48 hrs by agar dilution method; how it was run: as §1
Clostridium perfringens [17] = test: Antimicrobial activity against Clostridium perfringens isolated from intra-abdominal infection and pelvic inflammatory disease patients after 48 hrs by agar dilution method
How it was run: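 CLSI agar dilution on brucella blood agar supplemented with laked sheep blood, hemin and vitamin K. Inoculum about 1 × 10^5 CFU/spot, applied by Steers replicator. Plates incubated 48 h at 35°C in an anaerobic glove box. MIC is the concentration giving marked growth reduction versus the anaerobic control plate. Standard QC strains included in each run.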

Clostridioides difficile = test: Antimicrobial activity against Clostridium difficile isolated from intra-abdominal infection and pelvic inflammatory disease patients after 48 hrs by agar dilution method; how it was run: as §1
[Clostridium] innocuum = Antimicrobial activity against Clostridium innocuum isolated from intra-abdominal infection and pelvic inflammatory disease patients after 48 hrs by agar dilution method; how it was run: as §1
Thomasclavelia ramosa = test: Antimicrobial activity against Clostridium ramosum isolated from intra-abdominal infection and pelvic inflammatory disease patients after 48 hrs by agar dilution method; how it was run: as §1
[18] = test system: Paraclostridium bifermentans; test: Antimicrobial activity against Clostridium bifermentans isolated from intra-abdominal infection and pelvic inflammatory disease patients after 48 hrs by agar dilution method; how it was run: as §1
[19] = test system: Enterocloster clostridioformis; test: Antimicrobial activity against Clostridium clostridioforme isolated from intra-abdominal infection and pelvic inflammatory disease patients after 48 hrs by agar dilution method; how it was run: as §1
[20] = test system: Paeniclostridium sordellii; test: Antimicrobial activity against Clostridium sordellii isolated from intra-abdominal infection and pelvic inflammatory disease patients after 48 hrs by agar dilution method; conditions: Paraclostridium sordellii; how it was run: as §1
[21] = test system: Clostridium paraputrificum; test: Antimicrobial activity against Clostridium paraputrificum isolated from intra-abdominal infection and pelvic inflammatory disease patients after 48 hrs by agar dilution method; how it was run: as §1
Clostridium cadaveris = test: Antimicrobial activity against Clostridium cadaveris isolated from intra-abdominal infection and pelvic inflammatory disease patients after 48 hrs by agar dilution method; how it was run: as §1

Compound: CO/N=C(\C(=O)N[C@@H]1C(=O)N2C(C(=O)O)=C(CSc3nc(=O)c(O)nn3C)CS[C@H]12)c1csc(N)n1 [CEFTRIAXONE]
- MIC50 (Bacteroides fragilis [1]): 64 µg/mL (≈ 115 µM)
- MIC90 (Bacteroides fragilis [1]): > 128 µg/mL
- MIC50 [2]: > 128 µg/mL
- MIC90 [2]: > 128 µg/mL
- MIC (Bacteroides fragilis [3]): 0.25 µg/mL (≈ 0.451 µM)
- MIC (Prevotella intermedia [4]): 0.125 µg/mL (≈ 0.225 µM)
- MIC (Finegoldia magna [5]): 8 µg/mL (≈ 14.4 µM)
- MIC (Fusobacterium nucleatum [6]): 0.125 µg/mL (≈ 0.225 µM)
- MIC (Clostridium perfringens [7]): 2 µg/mL (≈ 3.61 µM)
- MIC50 (Bacteroides ovatus): 64 µg/mL (≈ 115 µM)
- MIC90 (Bacteroides ovatus): > 128 µg/mL
- MIC50 (Phocaeicola vulgatus): 16 µg/mL (≈ 28.9 µM)
- MIC90 (Phocaeicola vulgatus): > 128 µg/mL
- MIC50 [8]: 8 µg/mL (≈ 14.4 µM)
- MIC90 [8]: > 128 µg/mL
- MIC50 (Prevotella bivia): 8 µg/mL (≈ 14.4 µM)
- MIC90 (Prevotella bivia): 64 µg/mL (≈ 115 µM)
- MIC50 (Prevotella disiens): 2 µg/mL (≈ 3.61 µM)
- MIC90 (Prevotella disiens): 64 µg/mL (≈ 115 µM)
- MIC50 (Prevotella intermedia [9]): 4 µg/mL (≈ 7.21 µM)
- MIC90 (Prevotella intermedia [9]): 64 µg/mL (≈ 115 µM)
- MIC50 (Prevotella nigrescens): 4 µg/mL (≈ 7.21 µM)
- MIC90 (Prevotella nigrescens): 16 µg/mL (≈ 28.9 µM)
- MIC50 [10]: 4 µg/mL (≈ 7.21 µM)
- MIC90 [10]: 16 µg/mL (≈ 28.9 µM)
- MIC50 (Prevotella denticola): 4 µg/mL (≈ 7.21 µM)
- MIC90 (Prevotella denticola): 64 µg/mL (≈ 115 µM)
- MIC50 (Prevotella corporis): 4 µg/mL (≈ 7.21 µM)
- MIC90 (Prevotella corporis): 32 µg/mL (≈ 57.7 µM)
- MIC50 (Prevotella buccae): 0.25 µg/mL (≈ 0.451 µM)
- MIC90 (Prevotella buccae): 4 µg/mL (≈ 7.21 µM)
- MIC [11]: ≤ 0.125 µg/mL
- MIC (Porphyromonas gingivalis): ≤ 0.125 µg/mL
- MIC (Porphyromonas levii): ≤ 0.125 µg/mL
- MIC50 (Fusobacterium nucleatum [12]): 0.25 µg/mL (≈ 0.451 µM)
- MIC90 (Fusobacterium nucleatum [12]): 0.5 µg/mL (≈ 0.902 µM)
- MIC50 [13]: ≤ 0.125 µg/mL
- MIC90 [13]: 0.5 µg/mL (≈ 0.902 µM)
- MIC50 (Fusobacterium varium): 4 µg/mL (≈ 7.21 µM)
- MIC90 (Fusobacterium varium): 8 µg/mL (≈ 14.4 µM)
- MIC50 (Fusobacterium mortiferum): 0.25 µg/mL (≈ 0.451 µM)
- MIC90 (Fusobacterium mortiferum): ≥ 128 µg/mL
- MIC50 (Finegoldia magna [14]): 8 µg/mL (≈ 14.4 µM)
- MIC90 (Finegoldia magna [14]): 8 µg/mL (≈ 14.4 µM)
- MIC (Parvimonas micra): ≤ 0.125 µg/mL
- MIC50 (Parvimonas micra): ≤ 0.125 µg/mL
- MIC90 (Parvimonas micra): 1 µg/mL (≈ 1.8 µM)
- MIC [15]: 0.5 µg/mL (≈ 0.902 µM)
- MIC50 [15]: 0.5 µg/mL (≈ 0.902 µM)
- MIC90 [15]: 16 µg/mL (≈ 28.9 µM)
- MIC (Anaerococcus prevotii): ≤ 0.125 µg/mL
- MIC (Anaerococcus tetradius): 0.25 µg/mL (≈ 0.451 µM)
- MIC50 (Anaerococcus tetradius): 0.25 µg/mL (≈ 0.451 µM)
- MIC [16]: ≤ 0.125 µg/mL
- MIC50 [16]: ≤ 0.125 µg/mL
- MIC90 [16]: 1 µg/mL (≈ 1.8 µM)
- MIC50 (Clostridium perfringens [17]): 2 µg/mL (≈ 3.61 µM)
- MIC90 (Clostridium perfringens [17]): 4 µg/mL (≈ 7.21 µM)
- MIC50 (Clostridioides difficile): 64 µg/mL (≈ 115 µM)
- MIC90 (Clostridioides difficile): 64 µg/mL (≈ 115 µM)
- MIC50 ([Clostridium] innocuum): 16 µg/mL (≈ 28.9 µM)
- MIC50 (Thomasclavelia ramosa): 0.5 µg/mL (≈ 0.902 µM)
- MIC [18]: 0.25 µg/mL (≈ 0.451 µM)
- MIC [19]: 64 µg/mL (≈ 115 µM)
- MIC [20]: 0.25 µg/mL (≈ 0.451 µM)
- MIC [21]: 4 µg/mL (≈ 7.21 µM)
- MIC (Clostridium cadaveris): 4 µg/mL (≈ 7.21 µM)
